# Rows were chosen to be rich in hits. Some 1.7% of all compounds tested hit in one or more screens of this group.
# MLLE-PAM2 inh: inhibitors of microRNA-mediated deadenylation, human PABP1 MLLE binding | GST-MLLE / FITC-PAM2 fluorescence polarization | 360,000 tested, 0.36% active | P11940 | inhibition, % at 20 µM | AID 588489; in the data active means inhibition above about 35%, passing the limit was not always enough;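 further: plate controls were DMSO wells with GST-MLLE for no effect and wells lacking GST-MLLE protein for full effect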
# SKN-1 block: C. elegans SKN-1 inhibition; C. elegans VP596 Pgst-4::GFP/RFP ratio, acrylamide-induced, 24 h; inhibition, % at 21.8 µM; 360,000 tested, 0.49% active;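 active means interference check ratio from 0.5 to 1.5 plus GFP to RFP signal ratio inhibition reaching or exceeding a fixed threshold, cut at about 30% in these data, passing the limit was not always enough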
# MT1-MMP act inh: MT1-MMP (human) activation inhibition; GFP/RFP ratio change, % at 20 µM; 360,000 tested, 0.061% active; AID 651647; HT1080 RFP-PRO-GFP cells, GFP/RFP ratio fluorescence, overnight; percent of plate control window, DMSO zero;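 active means GFP/RFP ratio change of at least 30% with cell ATP level not reduced by more than half and red fluorescence within 50% of control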
#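 system = RFP-PRO-GFP reporter HT1080 cells | dosing = 20 µM single dose, 1% DMSO | timing = overnight cell settling, then overnight compound exposure, 37 °C, 5% CO2 | read-out basis = GFP/RFP fluorescence ratio | controls = DMSO and RFP-L50D-GFP cell wells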
# PABP FP inh: PABP-poly(A) binding inhibition; P11940; PABP-poly(A) RNA binding, fluorescence polarization; inhibition, % at 35 µM; 290,000 tested, 1% active; AID 2014;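 further: calls also rest on retests at 20 µM and on dose response follow-up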
# eIF4H FP inh: inhibitors of RNA binding by human eIF4H; Q15056; eIF4H fluorescence polarization binding assay; inhibition, % at 35 µM; 290,000 tested, 0.94% active;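 further: calls also rest on retests at 20 µM and on dose response follow-up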
# An asterisk follows results filed as active; u = inconclusive; x = no result shown; + = active, no number. Unless noted, how the calls were made is not given here.
SMILES,MLLE-PAM2 inh,SKN-1 block,MT1-MMP act inh,PABP FP inh,eIF4H FP inh
O=[N+]([O-])c1cccc(C(=S)N2CCN(c3ccccc3)CC2)c1,63*,30,2,6,9
CC1Cc2ccccc2N1C(=S)NC(=O)c1ccco1 (stereo not given),5,2,2,68*,2.5*
COc1ccc(CSc2nnc(SCc3ccc([N+](=O)[O-])cc3)s2)cc1,-108,-10,-4,6,21
C=CCNC(=O)c1ccc(CN2CCC(Cc3ccccc3)CC2)cc1,2,3,1,84*,95*
O=C(CN1C(=O)S/C(=C/c2cccnc2)C1=O)N1CCOCC1,26,4,3,-9,-5
Cc1c(Cl)cccc1-c1ccc(/C=N/n2cnnc2)o1,9,1,2,3,-2
CCN(c1ccccc1)c1nc2ccsc2c(=O)s1,20,1,-7,-2,-11
N#Cc1nc(N2CCOCC2)nc(N2CCOCC2)n1,8,36*,2,-1,0
Cc1cc(=S)[nH]c(=S)[nH]1,24,-6,4,1,2
O=C(Nc1nnc(S(=O)(=O)N2CCN(c3ccc(F)cc3)CC2)s1)c1ccccc1,16,11,9,9,-9
Cc1cnc(C(=O)OC(C)C(=O)Nc2cccc3ccccc23)cn1 (stereo not given),-19,6,-3,x,x
C[C@]12CCC3C(CC=C4C[C@@H](O)CC[C@@]43C)C1CCC2[C@]1(C)CCC(=O)O1 (stereo not given in full),1,13,0,-8,2
O=C(c1nc2ccccn2c1CN1CCCC(O)C1)N1CCN(C2CCCCC2)CC1 (stereo not given),42*,-15,-4,28,22
CCC(=NNc1ccc([N+](=O)[O-])cc1[N+](=O)[O-])c1ccccc1,0,2,19,x,x
CC1CCCC(NC(=O)COC(=O)CCSc2ccccc2)C1C (stereo not given),9,13,1,2,2
CCC(C)N(C(=O)CSc1ccc(NC(C)=O)cc1)C1CCS(=O)(=O)C1 (stereo not given),45*,7,0,-5,-16
O=c1c2ccccc2oc2ccc(Oc3ccccc3)cc12,10,41*,5,-1,-3
COc1ccc2cc(C(C)C(=O)NC3CCC(O)CC3)ccc2c1 (stereo not given),4,-6,1,3,-10
CC(/C=N/n1cnnc1)=C\c1ccco1,2,-18,-7,+,72
Cc1cc(C(=O)O)ccc1N=Cc1c(O)ccc2ccccc12,-145,1,-2,3,-5
CC(NC(=O)COC(=O)Cc1cccs1)c1ccc(F)cc1 (stereo not given),-14,-8,4,x,x
Cc1ccc(S(=O)(=O)N(C)C)cc1-n1c(SCC(=O)N(C)C)nc2ccccc2c1=O,-13,-2,0,4.2*,52*
O=C(O)c1nn(-c2ccccc2-c2n[nH]c(=O)[nH]c2=O)c(=O)[nH]c1=O,x,x,x,25,20
Fc1ccc(COc2ccc(-c3nnco3)cc2)c(Cl)c1,-2,87*,2,1,-6
CC(C)CNc1nc(=S)nc(N(C)C)[nH]1,43*,-20,0,-3,-12
O=C(Nc1cccc(Cl)c1)Nc1sccc1-c1nc2ccccc2s1,-100,8,4,12*,79
COc1ccc2nc(C(F)(F)Cl)c(C#N)c(N)c2c1,-13,-3,-5,5,2
C=CCn1c(COc2ccc(OC)cc2)nnc1SCn1nnc2ccccc2c1=O,-40,10,-4,63*,+
CCOC(=O)C(C)C(C)=O (stereo not given),19,-3,-5,x,x
Cc1ccc(C2=NN(S(C)(=O)=O)C(c3ccc4c(c3)OCO4)C2)cc1 (stereo not given),-23,38*,5,-1,-2
